# Compound activity: PubChem, Johns Hopkins Ion Channel Center
# Hits are enriched below; roughly 3.7% of the tested compounds scored in any of these assays.
# KCNK3 block = human KCNK3 channel inhibition, primary screen | O14649 | CHO-KCNK3 thallium flux, FluxOR fluorescence; hits give low values | B-score at 10 µM | 340,000 compounds, 0.84% hits | AID 602410;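 active = B-score under library mean minus 4 SD, starting fluorescence ratio at most library mean plus 5 SD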;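 also: more negative B-score means stronger inhibition of thallium flux through KCNK3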
# Target sequence (O14649 whole entry, looked up): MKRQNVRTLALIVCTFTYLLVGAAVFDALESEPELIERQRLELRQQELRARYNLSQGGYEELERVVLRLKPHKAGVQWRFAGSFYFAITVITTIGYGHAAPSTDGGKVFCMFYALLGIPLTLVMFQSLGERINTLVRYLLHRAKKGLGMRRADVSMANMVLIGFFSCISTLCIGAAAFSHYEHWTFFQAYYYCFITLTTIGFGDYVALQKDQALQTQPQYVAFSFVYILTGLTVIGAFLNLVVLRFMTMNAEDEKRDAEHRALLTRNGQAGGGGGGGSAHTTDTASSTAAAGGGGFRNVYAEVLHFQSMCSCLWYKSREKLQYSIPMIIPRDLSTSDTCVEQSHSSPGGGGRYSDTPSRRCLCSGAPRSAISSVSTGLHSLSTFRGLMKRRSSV
# KCNQ1 block = blocks the human KCNQ1 potassium channel. P51787. CHO-K1 KCNQ1, FluxOR thallium flux fluorescence; hits give high values. B-score at 10 µM. 310,000 compounds, 1.3% hits;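 active = compounds whose thallium flux B-score, printed positive for inhibition, exceeds three library SD while starting fluorescence stays within three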;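 also: channel opened by potassium depolarization with thallium stimulus after 20 min compound exposure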
# hERG rescue = compounds protecting human hERG from proarrhythmic drug block; Q12809; CHO-hERG, FluxOR thallium flux, dofetilide IC70 present; 310,000 compounds, 0.51% hits; activation (rescue from dofetilide block), less the hit threshold, % at 10 µM; AID 1511;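 active = activation above the mean of controls blocked by dofetilide plus 5 SD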;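 also: thallium influx through hERG after potassium depolarization seen as dye fluorescence rise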
# KCNQ1 act = potentiators or activators of human KCNQ1 potassium channel; P51787; CHO-K1 KCNQ1, thallium flux FluxOR fluorescence; hits give high values; B-score at 10 µM; 310,000 compounds, 0.35% hits; AID 2648;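 active = fluorescence ratio B-score, a plate-corrected score, at least three library SD, with initial intensity B-score within 5 SD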
#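 System: CHO-K1 cells stably expressing KCNQ1 / Medium: assay buffer for compound exposure, DMSO matched across wells / Reagent: thallium- and potassium-containing depolarizing buffer / Compound: one concentration, matched DMSO / Incubation: 20 min compound pretreatment at room temperature / Measured by: kinetic FluxOR fluorescence, 10 s baseline plus 110 s post-stimulus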
# Kir21 inh = blocks the mouse Kir2.1 inward-rectifier potassium channel. P35561. HEK293-Kir2.1, FluxOR thallium flux fluorescence; hits give low values. B-score at 10 µM. 310,000 compounds, 0.85% hits. AID 1672;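 active = fluorescence ratio B-score at or below minus 3 SD of library scores, with starting-brightness B-score within 2 SD, cut at about -4.2 in these data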;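 also: channel flux triggered by added potassium and thallium sulfate stimulus; B-score of peak minus minimum fluorescence over baseline after thallium stimulus; more negative B-score means stronger Kir2.1 block with less thallium influx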
# KCNK9 block = inhibitors of human KCNK9 two-pore domain potassium channel; 310,000 compounds, 1.2% hits; HEK293 KCNK9, FluxOR thallium flux fluorescence; hits give low values; B-score at 10 µM; Q9NPC2; AID 488922;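 active = ratio B-score over 3 SD below the library mean, with starting fluorescence within 5 SD of its mean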;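 also: negative B-score means less thallium flux so channel inhibition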
# KCNK3 inh conf = confirmation of human KCNK3 two-pore domain potassium channel inhibitors. ratio percent of control, % at 10 µM. 2,400 compounds, 99% hits. CHO-KCNK3 thallium flux, FluxOR fluorescence; 0% buffer, 100% carvedilol maximal block. shares compounds with KCNK3 block;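 active = ratio percent of control, averaged over triplicates, above buffer control mean plus 5 SD, cut at about 64% in these data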;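 also: ratio is the fluorescence rise from min to max over baseline after thallium stimulus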
# KCNK3 noninduced = activity in cells without induced KCNK3 expression; shares compounds with KCNK3 block; non-induced KCNK3 parental cells, FluxOR thallium flux; hits give low values; thallium flux ratio (lower = more inhibition) at 10 µM; 2,400 compounds, 40% hits; AID 651747;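 active = thallium flux ratio, averaged over three wells, more than 5 SD below the buffer control mean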;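 also: host cells are CHO cells without KCNK3 induction; ratio is peak minus trough fluorescence over baseline then normalized to buffer controls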
# The depositor's hits bear a star; i = inactive; / = no result shown.
SMILES,KCNK3 block,KCNQ1 block,hERG rescue,KCNQ1 act,Kir21 inh,KCNK9 block,KCNK3 inh conf,KCNK3 noninduced
Oc1ccc(Br)cc1-c1nc2cnccn2c1NC1CCCC1,-8.8*,i,-21,i,-0.17,i,131*,i
O=C(CSc1nncs1)Nc1ccc(Cl)cc1C(F)(F)F,i,i,-11,i,0.17,i,/,/
CCOC(=O)CNC(=O)C1c2ccccc2Oc2ccccc21,-12*,i,-8,i,-0.01,i,50*,i
COc1ccccc1/C=N/NC(=O)CSc1cc(C)nc2ccccc12,i,i,-11,i,-0.06,i,/,/
Cc1c(CCOC(=O)CC23CC4CC(CC(C4)C2)C3)sc[n+]1CC(=O)c1ccc(Br)cc1,-10*,6*,-33,i,-1.8,i,119*,i
CCCN(c1nc(C)cc(OC)n1)S(=O)(=O)c1ccccc1,-12*,i,-8,i,-8.3*,i,101*,i
CC(C)C(CCNC1CCN(C)CC1)c1ccc(Cl)cc1 (stereo not drawn),i,i,-6,i,-1.4,i,/,/
COC(=O)C1CCCN1S(=O)(=O)c1ccccc1NC(=O)c1cc(OC)c(OC)c(OC)c1 (stereo not drawn),i,i,-5,i,-1.6,i,/,/
CCn1nnc(NC(=O)COc2ccc(C3CCCCC3)cc2)n1,-9.7*,i,-15,i,0.54,i,94*,0.16*
CCCCNC(=O)CSc1nnc(Cc2ccc(Cl)c(Cl)c2)c(=O)[nH]1,i,i,-10,i,-0.88,i,/,/
Cc1ccccc1OCCCn1c(=O)sc2ccccc21,-9.6*,i,-9,i,0,i,94*,i
CC(=O)Nc1cccc(OCCCNS(=O)(=O)c2ccc(C#N)cc2)c1,i,i,-8,i,-1.7,i,/,/
O=C(CN1C(=O)NC2(CCCCCC2)C1=O)N1CCN(c2ccccc2)CC1,i,/,/,/,/,/,/,/
CCC(C)(C)n1nnnc1C(c1cc(OC)ccc1OC)N1CCN(Cc2ccccc2)CC1 (stereo not drawn),-11*,i,-4,i,-2.5,-7.6*,107*,i
COc1ccc(-c2cc(OC)c3c(C)oc(C)c3c(=O)c2)cc1OC,-9*,i,-4,i,0,i,113*,0.15*
CCOCCCNC(=O)/C(C#N)=C/c1ccc(Cl)c([N+](=O)[O-])c1,-9.1*,i,-22,i,0.92,i,122*,0.12*
NN=C1c2ccccc2C(=O)C1C(=O)C(c1ccccc1)c1ccccc1 (stereo not drawn),-14*,/,/,/,/,/,138*,0.097*
O=C(CN(Cc1ccccc1)S(=O)(=O)c1cccc(C(F)(F)F)c1)NC1CCCCC1,i,i,-10,i,-0.1,i,/,/
Cn1nnnc1Sc1ncnc2scc(-c3cc4ccccc4o3)c12,-13*,/,/,/,/,/,118*,i
CC1CCN(C(=S)NC(=O)c2ccc(F)cc2)CC1,i,/,/,/,/,/,/,/
O=C(/C=C/c1ccc(O)c(O)c1)OCCc1ccccc1,-12*,i,-13,i,-0.94,i,84*,0.14*
COc1ccc(C(C)=O)cc1COc1ccc(F)cc1,-9.2*,i,-15,i,-2,i,115*,i
COc1ccc(/C(C)=N/NS(=O)(=O)c2cc(C)ccc2C)c(OC)c1,-10*,i,-8,i,0.63,i,97*,i
CCn1c(SCC(=O)Nc2ccc3c(c2)OCO3)nc2c(c1=O)SC(C)C2 (stereo not drawn),i,i,-15,i,-0.07,i,/,/
COc1ccc(-c2c[n+](CC(=O)c3ccccc3)c3n2CCCCC3)cc1,i,i,-8,i,-0.45,i,/,/
